Assay results: ChEMBL document CHEMBL1136312, “Nortropinyl-arylsulfonylureas as novel, reversible inhibitors of human steroid sulfatase” (Bioorg Med Chem Lett, 2003)

What was measured:
Steryl-sulfatase [1] = target: T1, Steryl-sulfatase (Homo sapiens, UniProt P08842); assay: Inhibitory activity against Steroid sulfatase expressed in CHO cells; type: cell-based
T1 sequence (P08842 whole entry): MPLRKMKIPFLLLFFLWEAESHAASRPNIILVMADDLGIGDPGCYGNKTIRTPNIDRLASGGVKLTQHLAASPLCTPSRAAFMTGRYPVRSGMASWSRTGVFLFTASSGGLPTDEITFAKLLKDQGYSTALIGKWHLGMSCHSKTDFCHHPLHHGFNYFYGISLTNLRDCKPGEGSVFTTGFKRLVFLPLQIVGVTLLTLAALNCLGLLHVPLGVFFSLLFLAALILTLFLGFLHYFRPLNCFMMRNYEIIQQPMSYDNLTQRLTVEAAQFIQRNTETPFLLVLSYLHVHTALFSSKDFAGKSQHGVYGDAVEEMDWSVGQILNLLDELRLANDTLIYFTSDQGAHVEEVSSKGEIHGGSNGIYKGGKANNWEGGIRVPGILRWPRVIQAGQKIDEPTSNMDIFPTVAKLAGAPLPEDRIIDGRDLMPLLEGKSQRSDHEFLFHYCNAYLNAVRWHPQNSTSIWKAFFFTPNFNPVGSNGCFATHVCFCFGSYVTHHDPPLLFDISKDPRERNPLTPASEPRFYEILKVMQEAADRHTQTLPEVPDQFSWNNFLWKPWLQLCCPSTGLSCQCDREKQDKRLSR
Summary of the method: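 Intact CHO cells over-expressing recombinant human STS are given 4-MUS as substrate, using the assay variant for reversible inhibitors. STS activity is measured in the presence of inhibitor, and the IC50 is derived.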

Steryl-sulfatase [2] = target: T1, Steryl-sulfatase; assay: Inhibitory activity against purified human Steroid sulfatase
Summary of the method: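 Homogeneous human STS, purified from recombinant CHO cells, cleaves 4-methylumbelliferyl sulfate (4-MUS). The reaction is followed in a discontinuous fluorimetric assay with and without inhibitor, using a 1 h incubation in the standard format. The IC50 is taken from the inhibition data.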

Steryl-sulfatase [3] = target: T1, Steryl-sulfatase; assay: Inhibitory constant against purified human Steroid sulfatase
Summary of the method: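 Kinetic study with purified recombinant human STS and 4-MUS substrate in the discontinuous fluorimetric assay. Substrate turnover rates are measured at various inhibitor concentrations and replotted as Hanes diagrams. Kapp/Vapp ratios are plotted against inhibitor concentration, and Ki is read from the abscissa intercept. Pre-incubation and dextran-activated charcoal treatment were used to test reversibility.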

MCF7 = assay: Growth stimulation of estrogen receptor positive MCF-7 human breast cancer cells with compound up to 10 uM; not estrogenic; type: functional, cell-based

With `O=C(Cc1ccccc1)O[C@H]1C[C@H]2CC[C@@H](C1)N2C(=O)NS(=O)(=O)c1ccc(F)cc1` the IC50 (Steryl-sulfatase [1]) was 39.2 µM and the IC50 (Steryl-sulfatase [2]) was 50 µM.
With `O=C(Cc1ccccc1)O[C@H]1C[C@H]2CC[C@@H](C1)N2C(=O)NS(=O)(=O)c1ccc(Cl)cc1` the Ki (Steryl-sulfatase [3]) was 2.4 µM and the IC50 (Steryl-sulfatase [1]) was 6.72 µM.
`O=C(Cc1ccccc1)O[C@H]1C[C@H]2CC[C@@H](C1)N2C(=O)NS(=O)(=O)c1ccc(Br)cc1` was tested, and the Ki (Steryl-sulfatase [3]) was 1.85 µM and the IC50 (Steryl-sulfatase [1]) was 6.15 µM.
`Cc1ccc(S(=O)(=O)NC(=O)N2[C@@H]3CC[C@H]2C[C@@H](OC(=O)Cc2ccccc2)C3)cc1` was tested, and the IC50 (Steryl-sulfatase [1]) was 37.1 µM and the IC50 (Steryl-sulfatase [2]) was 16.6 µM.
`O=C(Cc1ccccc1)O[C@H]1C[C@H]2CC[C@@H](C1)N2C(=O)NS(=O)(=O)c1ccc(C(F)(F)F)cc1` showed a Ki (Steryl-sulfatase [3]) of 0.53 µM and an IC50 (Steryl-sulfatase [1]) of 7.47 µM.
For `N#CC1(OC(=O)Cc2ccccc2)CCN(C(=O)NS(=O)(=O)c2ccc(Cl)cc2)CC1`, the IC50 (Steryl-sulfatase [1]) was 24.5 µM and the IC50 (Steryl-sulfatase [2]) was 13 µM.
With `O=C(Cc1ccccc1)O[C@H]1C[C@H]2CC[C@@H](C1)N2C(=O)NS(=O)(=O)c1ccccc1` the IC50 (Steryl-sulfatase [1]) was > 30 µM and the IC50 (Steryl-sulfatase [2]) was > 100 µM.
For `O=C(Cc1ccccc1)O[C@H]1C[C@H]2CC[C@@H](C1)N2C(=O)NS(=O)(=O)c1cc(C(F)(F)F)cc(C(F)(F)F)c1`, the Ki (Steryl-sulfatase [3]) was 0.076 µM, the IC50 (Steryl-sulfatase [1]) was 1.89 µM and the IC50 (Steryl-sulfatase [2]) was 0.084 µM.
For `O=C(NN1[C@@H]2CC[C@H]1C[C@@H](OC(=O)Cc1ccccc1)C2)NS(=O)(=O)c1ccc(Cl)cc1`, the Activity (MCF7) was “not estrogenic”, the Ki (Steryl-sulfatase [3]) was 0.89 µM and the IC50 (Steryl-sulfatase [1]) was 3.84 µM.
For `O=C(Cc1ccccc1)OC1CCN(C(=O)NS(=O)(=O)c2ccc(Cl)cc2)CC1`, the IC50 (Steryl-sulfatase [1]) was > 30 µM and the IC50 (Steryl-sulfatase [2]) was > 100 µM.
For `O=C(Cc1ccccc1)O[C@H]1C[C@H]2CC[C@@H](C1)N2C(=O)CS(=O)(=O)c1ccc(Cl)cc1`, the IC50 (Steryl-sulfatase [1]) was 4.32 µM and the IC50 (Steryl-sulfatase [2]) was 6.2 µM.
With `O=C(Cc1ccccc1)O[C@H]1C[C@H]2CC[C@@H](C1)N2C(=O)NC(=O)c1ccc(Cl)cc1` the Ki (Steryl-sulfatase [3]) was 5.8 µM and the IC50 (Steryl-sulfatase [1]) was 10.4 µM.
`C[C@]12CC[C@@H]3c4ccc(OS(N)(=O)=O)cc4CC[C@H]3[C@@H]1CCC2=O` [EMATE] gave a Ki (Steryl-sulfatase [3]) of 0.67 µM and an IC50 (Steryl-sulfatase [1]) of 0.03 µM.
